From ChEMBL document CHEMBL4699431, “Design and synthesis of substituted (1-(benzyl)-1H-1,2,3-triazol-4-yl)(piperazin-1-yl)methanone conjugates: study on their apoptosis inducing ability and tubulin polymerization inhibition” (RSC Med Chem, 2020) come the findings set out here.

Common to all, as to format: functional, cell-based
One experiment has as its system HaCaT. Nature of the experiment: Cytotoxicity against human HaCaT cells assessed as reduction in cell viability incubated for 48 hrs by MTT assay. The method, boiled down:
(§1)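 Cells plated at 3000-4500 per well and treated after 24 h. DMSO stocks (20 mM) were diluted in medium to final DMSO <0.1%, twofold series […], 48 h. MTT (0.5 mg/mL) was added for 4 h, formazan dissolved in DMSO, absorbance read at 570 nm.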

The next experiment relates to HeLa. In words: Cytotoxicity against human HeLa cells assessed as reduction in cell viability incubated for 48 hrs by MTT assay. A digest of the protocol:
as §1
(In general: Tetrazolium dyes change colour on reduction, which living cells bring about.)

A further experiment has as its system BT-474. Nature of the experiment: Cytotoxicity against human BT-474 cells assessed as reduction in cell viability incubated for 48 hrs by MTT assay. As to conditions: BT-474, 48 h. The method, boiled down: as §1
Another experiment deals with NCI-H460. In words: Cytotoxicity against human NCI-H460 cells assessed as reduction in cell viability incubated for 48 hrs by MTT assay. As to conditions: NCI-H460, 48 h. The method, boiled down:
as §1

The next experiment relates to MCF7. Nature of the experiment: Cytotoxicity against human MCF-7 cells assessed as reduction in cell viability incubated for 48 hrs by MTT assay. As to conditions: MCF7, 48 h. A digest of the protocol: as §1

In general, IC50 refers to the concentration that gives 50% inhibition. As for `O=C(c1cn(Cc2ccc(I)cc2)nn1)N1CCN(S(=O)(=O)c2ccc(Cl)cc2)CC1`, the IC50 in the experiment with HaCaT is 2.22 µM; in the experiment on HeLa, 5.74 µM; in the experiment with BT-474, 4.96 µM; in the experiment on NCI-H460, 2.25 µM; with MCF7 it was 1.34 µM.
For `COc1ccc(S(=O)(=O)N2CCN(C(=O)c3cn(Cc4ccc(F)cc4)nn3)CC2)cc1`, the IC50 with HaCaT, in the experiment on HeLa, in the experiment with BT-474, with NCI-H460 and in the experiment on MCF7 was > 30 µM throughout.
Consider `O=C(c1cn(Cc2ccccc2)nn1)N1CCN(S(=O)(=O)c2ccc(Br)cc2)CC1`, for which the IC50 with HaCaT, in the experiment with HeLa, in the experiment with BT-474, in the experiment on NCI-H460 and in the experiment on MCF7 was > 30 µM throughout.
For the compound `COc1ccc(S(=O)(=O)N2CCN(C(=O)c3cn(Cc4cccc(OC)c4)nn3)CC2)cc1`, the IC50 with HaCaT, in the experiment on HeLa, in the experiment with BT-474, in the experiment on NCI-H460 and in the experiment on MCF7 was > 30 µM in each case.
For `CC(C)(C)c1ccc(S(=O)(=O)N2CCN(C(=O)c3cn(Cc4ccc(F)cc4)nn3)CC2)cc1`, the IC50 with HaCaT, in the experiment on HeLa, with BT-474, with NCI-H460 and with MCF7 was > 30 µM in each case.
`CC(C)(C)c1ccc(S(=O)(=O)N2CCN(C(=O)c3cn(Cc4cccc(Oc5ccccc5)c4)nn3)CC2)cc1`: the IC50 is 4.34 µM with HaCaT; 3.7 µM in the experiment with HeLa; 3.89 µM in the experiment on BT-474; 5.05 µM in the experiment with NCI-H460; 3.28 µM in the experiment with MCF7.
The corresponding values for `O=C(c1cn(Cc2cccc(Oc3ccccc3)c2)nn1)N1CCN(S(=O)(=O)c2ccc(Cl)cc2)CC1` are 2.96 µM, 8.61 µM, 1.96 µM, 5.68 µM and 4.41 µM.
Regarding `Cc1ccc(S(=O)(=O)N2CCN(C(=O)c3cn(Cc4ccc(I)cc4)nn3)CC2)cc1`, the IC50 in the experiment on HaCaT, in the experiment on HeLa, with BT-474, in the experiment on NCI-H460 and in the experiment on MCF7 was > 30 µM in each case.
For the compound `COc1ccc(S(=O)(=O)N2CCN(C(=O)c3cn(Cc4ccccc4)nn3)CC2)cc1`, the IC50 in the experiment with HaCaT, in the experiment with HeLa, with BT-474, in the experiment with NCI-H460 and in the experiment with MCF7 was > 30 µM throughout.
Consider `Cc1ccc(S(=O)(=O)N2CCN(C(=O)c3cn(Cc4ccc(F)cc4)nn3)CC2)cc1`, for which the IC50 with HaCaT, with HeLa, with BT-474, in the experiment with NCI-H460 and in the experiment with MCF7 was > 30 µM in each case.
On to `COc1ccc(S(=O)(=O)N2CCN(C(=O)c3cn(Cc4ccc(I)cc4)nn3)CC2)cc1`, for which the IC50 with HaCaT, in the experiment on HeLa, with BT-474, with NCI-H460 and in the experiment on MCF7 was > 30 µM throughout.
Turning to `O=C(c1cn(Cc2ccc(F)cc2)nn1)N1CCN(S(=O)(=O)c2ccc(Cl)cc2)CC1`, the IC50 with HaCaT, in the experiment on HeLa, in the experiment on BT-474, in the experiment on NCI-H460 and with MCF7 was > 30 µM each time.
For the compound `O=C(c1cn(Cc2ccc(I)cc2)nn1)N1CCN(S(=O)(=O)c2ccccc2)CC1`, the IC50 in the experiment on HaCaT, in the experiment on HeLa, in the experiment with BT-474, with NCI-H460 and in the experiment on MCF7 was > 30 µM throughout.
Consider `O=C(c1cn(Cc2ccccc2)nn1)N1CCN(S(=O)(=O)c2ccccc2)CC1`, for which the IC50 in the experiment on HaCaT, in the experiment with HeLa, in the experiment with BT-474, in the experiment on NCI-H460 and with MCF7 was > 30 µM throughout.
For `O=C(c1cn(Cc2ccc(F)cc2)nn1)N1CCN(S(=O)(=O)c2ccccc2)CC1`, the IC50 in the experiment on HaCaT, in the experiment with HeLa, in the experiment with BT-474, in the experiment on NCI-H460 and in the experiment with MCF7 was > 30 µM throughout.
`O=C(c1cn(Cc2cccc(Oc3ccccc3)c2)nn1)N1CCN(S(=O)(=O)c2ccccc2)CC1`: the IC50 with HaCaT, in the experiment on HeLa, with BT-474, with NCI-H460 and with MCF7 was > 30 µM in each case.
As for `COc1cccc(Cn2cc(C(=O)N3CCN(S(=O)(=O)c4ccc(Br)cc4)CC3)nn2)c1`, the IC50 in the experiment on HaCaT, in the experiment with HeLa, in the experiment with BT-474, in the experiment on NCI-H460 and in the experiment with MCF7 was > 30 µM each time.
For the compound `O=C(c1cn(Cc2ccccc2)nn1)N1CCN(S(=O)(=O)c2ccc(Cl)cc2)CC1`, the IC50 in the experiment on HaCaT, with HeLa, in the experiment with BT-474, in the experiment with NCI-H460 and with MCF7 was > 30 µM each time.
As to `COc1cccc(Cn2cc(C(=O)N3CCN(S(=O)(=O)c4ccccc4)CC3)nn2)c1`, the IC50 in the experiment on HaCaT, in the experiment with HeLa, in the experiment on BT-474, with NCI-H460 and in the experiment on MCF7 was > 30 µM each time.
As to `CC(C)(C)c1ccc(S(=O)(=O)N2CCN(C(=O)c3cn(Cc4ccc(I)cc4)nn3)CC2)cc1`, the IC50 with HaCaT was found to be 2.06 µM; in the experiment with HeLa, 3.58 µM; with BT-474, 1.21 µM; with NCI-H460 it was 1.42 µM; in the experiment on MCF7, 3.06 µM.
As to `COc1ccc(S(=O)(=O)N2CCN(C(=O)c3cn(Cc4cccc(Oc5ccccc5)c4)nn3)CC2)cc1`, the IC50 amounted to 2.59 µM in the experiment with HaCaT; 3.72 µM with HeLa; 5.13 µM with BT-474; 8.2 µM in the experiment on NCI-H460; 2.2 µM in the experiment on MCF7.
Taken in the same sequence, the figures for `Cc1ccc(S(=O)(=O)N2CCN(C(=O)c3cn(Cc4ccccc4)nn3)CC2)cc1` were > 30 µM, > 30 µM, > 30 µM, > 30 µM and > 30 µM.
Taken in the same sequence, the figures for `CC(C)(C)c1ccc(S(=O)(=O)N2CCN(C(=O)c3cn(Cc4ccccc4)nn3)CC2)cc1` were > 30 µM, > 30 µM, > 30 µM, > 30 µM and > 30 µM.
The corresponding values for `Cc1ccc(S(=O)(=O)N2CCN(C(=O)c3cn(Cc4cccc(Oc5ccccc5)c4)nn3)CC2)cc1` are > 30 µM, > 30 µM, > 30 µM, > 30 µM and > 30 µM.
`COc1cccc(Cn2cc(C(=O)N3CCN(S(=O)(=O)c4ccc(C(C)(C)C)cc4)CC3)nn2)c1`: the IC50 in the experiment on HaCaT, in the experiment on HeLa, in the experiment on BT-474, in the experiment with NCI-H460 and with MCF7 was > 30 µM in each case.
For `COc1cccc(Cn2cc(C(=O)N3CCN(S(=O)(=O)c4ccc(Cl)cc4)CC3)nn2)c1`, the IC50 in the experiment on HaCaT, in the experiment on HeLa, in the experiment with BT-474, in the experiment with NCI-H460 and in the experiment on MCF7 was > 30 µM each time.
On to `O=C(c1cn(Cc2ccc(I)cc2)nn1)N1CCN(S(=O)(=O)c2ccc(Br)cc2)CC1`, for which the IC50 in the experiment on HaCaT worked out at 2.48 µM; in the experiment with HeLa, 6.52 µM; with BT-474 it was 2.33 µM; with NCI-H460, 3.55 µM; with MCF7 it was 2.73 µM.
Turning to `COC(=O)Nc1nc2cc(C(=O)c3cccs3)ccc2[nH]1` [NOCODAZOLE], the 50% inhibitory concentration (IC50) in the experiment on HaCaT is 1.19 µM; in the experiment with BT-474, 0.87 µM; in the experiment on NCI-H460, 2.29 µM; in the experiment with MCF7, 1.76 µM.
Regarding `O=C(c1cn(Cc2ccc(F)cc2)nn1)N1CCN(S(=O)(=O)c2ccc(Br)cc2)CC1`, the half-maximal inhibitory concentration (IC50) in the experiment with HaCaT, with HeLa, in the experiment with BT-474, in the experiment on NCI-H460 and with MCF7 was > 30 µM each time.
